Experimental data from ChEMBL document CHEMBL1152839, “2-[2-Substituted-3-(3,4-dichlorobenzylamino)propylamino]-1H-quinolin-4-ones as Staphylococcus aureus methionyl-tRNA synthetase inhibitors” (Eur J Med Chem, 2009).
In brackets after ≈: the same amount, converted by molar mass.

Tests used:
[1] = Inhibition of Staphylococcus aureus methionyl-tRNA synthetase assessed as decrease in [35S]methionyl-tRNA generation
[2] = tested on: Staphylococcus aureus; experiment: Antibacterial activity against Staphylococcus aureus ATCC 25923 after 16 hrs at 36 degC by microdilution method; assay type: functional; conditions: ATCC 25923, 16 h
Method in brief: (§1)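 Broth microdilution in Mueller-Hinton broth, following NCCLS/CLSI. Stock solutions were serially diluted 2-fold to the final test concentrations. The MIC was the lowest concentration that prevented visible growth after incubation at 36 °C. Mupirocin and amoxicillin were reference antibiotics run by the same method.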

[3] = tested on: Staphylococcus aureus; experiment: Antibacterial activity against Staphylococcus aureus ATCC 6538P after 16 hrs at 36 degC by microdilution method; assay type: functional; method in brief: as §1
[4] = tested on: Staphylococcus aureus; experiment: Antibacterial activity against Staphylococcus aureus ATCC 10537 after 16 hrs at 36 degC by microdilution method; assay type: functional; conditions: ATCC 10537, 16 h; method in brief: as §1
[5] = tested on: Staphylococcus aureus; experiment: Antibacterial activity against Staphylococcus aureus GIORGIO after 16 hrs at 36 degC by microdilution method; assay type: functional; method in brief: as §1
[6] = tested on: Staphylococcus aureus; experiment: Antibacterial activity against Staphylococcus aureus Smith after 16 hrs at 36 degC by microdilution method; assay type: functional; method in brief: as §1
[7] = tested on: Staphylococcus aureus; experiment: Antibacterial activity against Staphylococcus aureus SP-N2 after 16 hrs at 36 degC by microdilution method; assay type: functional
Method in brief: (§2)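 Broth microdilution per CLSI in Mueller-Hinton broth for staphylococci. Stock solutions were diluted in a 2-fold serial series to final test concentrations. The MIC was read as the lowest concentration that prevented visible bacterial growth after incubation at 36 °C. Mupirocin and amoxicillin were run by the same method as references.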

[8] = tested on: Staphylococcus epidermidis; experiment: Antibacterial activity against Staphylococcus epidermidis ATCC 12228 after 16 hrs at 36 degC by microdilution method; assay type: functional; conditions: ATCC 12228, 16 h; method in brief: as §1
[9] = tested on: Staphylococcus aureus; experiment: Antibacterial activity against methicillin-resistant Staphylococcus aureus KS2007-6 after 16 hrs at 36 degC by microdilution method; assay type: functional; method in brief: as §2
[10] = tested on: Enterococcus faecium; experiment: Antibacterial activity against Enterococcus faecium ATCC 10541 after 16 hrs at 36 degC by microdilution method; assay type: functional; conditions: ATCC 10541, 16 h
Method in brief: (§3)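 Broth microdilution in Brain Heart Infusion broth, following NCCLS/CLSI. Test compounds were serially diluted 2-fold from stock. The MIC was the lowest concentration with no visible bacterial growth after incubation at 36 °C. Mupirocin and amoxicillin were tested the same way as references.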

[11] = tested on: Enterococcus faecalis; experiment: Antibacterial activity against Enterococcus faecalis ATCC 19433 after 16 hrs at 36 degC by microdilution method; assay type: functional; conditions: ATCC 19433, 16 h; method in brief: as §3
[12] = tested on: Enterococcus faecalis; experiment: Antibacterial activity against Enterococcus faecalis ATCC 29212 after 16 hrs at 36 degC by microdilution method; assay type: functional; conditions: ATCC 29212, 16 h; method in brief: as §3

`O=c1cc(NCCCNCc2ccc(Cl)c(Cl)c2)[nH]c2ccccc12` showed an IC50 [1] of 3.4 nM, an MIC [2] of 16 µg/mL (≈ 42.5 µM) and an MIC [3] of 4 µg/mL (≈ 10.6 µM). The MIC [4] was 16 µg/mL (≈ 42.5 µM), the MIC [5] was 32 µg/mL (≈ 85 µM) and the MIC [6] was 16 µg/mL (≈ 42.5 µM). For the same compound, the MIC [7] was 8 µg/mL (≈ 21.3 µM), the MIC [8] was 8 µg/mL (≈ 21.3 µM) and the MIC [9] was 8 µg/mL (≈ 21.3 µM). For the same compound, the MIC [10] was 0.5 µg/mL (≈ 1.33 µM), the MIC [11] was 2 µg/mL (≈ 5.32 µM) and the MIC [12] was 2 µg/mL (≈ 5.32 µM).
`CCOC(CNCc1ccc(Cl)c(Cl)c1)CNc1cc(=O)c2ccccc2[nH]1` (centres undefined) gave an IC50 [1] of 30.3 nM, an MIC [2] of 16 µg/mL (≈ 38.1 µM) and an MIC [3] of 8 µg/mL (≈ 19 µM). The MIC [4] was 16 µg/mL (≈ 38.1 µM), the MIC [5] was 16 µg/mL (≈ 38.1 µM) and the MIC [6] was 16 µg/mL (≈ 38.1 µM). The MIC [7] was 16 µg/mL (≈ 38.1 µM), the MIC [8] was 8 µg/mL (≈ 19 µM) and the MIC [9] was 8 µg/mL (≈ 19 µM). It also gave an MIC [10] of 1 µg/mL (≈ 2.38 µM), an MIC [11] of 4 µg/mL (≈ 9.52 µM) and an MIC [12] of 4 µg/mL (≈ 9.52 µM).
`O=c1cc(NCC(CO)CNCc2ccc(Cl)c(Cl)c2)[nH]c2ccccc12` (centres undefined) showed an IC50 [1] of 11.9 nM, an MIC [2] of 64 µg/mL (≈ 158 µM) and an MIC [3] of 16 µg/mL (≈ 39.4 µM). It also gave an MIC [4] of 32 µg/mL (≈ 78.8 µM), an MIC [5] of 64 µg/mL (≈ 158 µM) and an MIC [6] of 32 µg/mL (≈ 78.8 µM). The MIC [7] was 16 µg/mL (≈ 39.4 µM), the MIC [8] was 16 µg/mL (≈ 39.4 µM) and the MIC [9] was 16 µg/mL (≈ 39.4 µM). It also gave an MIC [10] of 2 µg/mL (≈ 4.92 µM), an MIC [11] of 8 µg/mL (≈ 19.7 µM) and an MIC [12] of 8 µg/mL (≈ 19.7 µM).
For `NC(CNCc1ccc(Cl)c(Cl)c1)CNc1cc(=O)c2ccccc2[nH]1` (centres undefined), the IC50 [1] was 137 nM, the MIC [2] was 64 µg/mL (≈ 164 µM) and the MIC [3] was 64 µg/mL (≈ 164 µM). The MIC [4] was 64 µg/mL (≈ 164 µM), the MIC [5] was 64 µg/mL (≈ 164 µM) and the MIC [6] was 64 µg/mL (≈ 164 µM). For the same compound, the MIC [7] was 64 µg/mL (≈ 164 µM), the MIC [8] was 32 µg/mL (≈ 81.8 µM) and the MIC [9] was 64 µg/mL (≈ 164 µM). The MIC [10] was 16 µg/mL (≈ 40.9 µM), the MIC [11] was 64 µg/mL (≈ 164 µM) and the MIC [12] was 64 µg/mL (≈ 164 µM).
For `CC(C)OC(CNCc1ccc(Cl)c(Cl)c1)CNc1cc(=O)c2ccccc2[nH]1` (centres undefined), the IC50 [1] was 91 nM, the MIC [2] was 16 µg/mL (≈ 36.8 µM) and the MIC [3] was 16 µg/mL (≈ 36.8 µM). For the same compound, the MIC [4] was 16 µg/mL (≈ 36.8 µM), the MIC [5] was 32 µg/mL (≈ 73.7 µM) and the MIC [6] was 16 µg/mL (≈ 36.8 µM). The MIC [7] was 16 µg/mL (≈ 36.8 µM), the MIC [8] was 16 µg/mL (≈ 36.8 µM) and the MIC [9] was 8 µg/mL (≈ 18.4 µM). It also gave an MIC [10] of 2 µg/mL (≈ 4.6 µM), an MIC [11] of 4 µg/mL (≈ 9.21 µM) and an MIC [12] of 4 µg/mL (≈ 9.21 µM).
`O=c1cc(NCC(CNCc2ccc(Cl)c(Cl)c2)OCc2ccccc2)[nH]c2ccccc12` (centres undefined) gave an IC50 [1] of 24.7 nM, an MIC [2] of 4 µg/mL (≈ 8.29 µM) and an MIC [3] of 4 µg/mL (≈ 8.29 µM). It also gave an MIC [4] of 4 µg/mL (≈ 8.29 µM), an MIC [5] of 4 µg/mL (≈ 8.29 µM) and an MIC [6] of 4 µg/mL (≈ 8.29 µM). It also gave an MIC [7] of 4 µg/mL (≈ 8.29 µM), an MIC [8] of 2 µg/mL (≈ 4.15 µM) and an MIC [9] of 2 µg/mL (≈ 4.15 µM). For the same compound, the MIC [10] was 0.5 µg/mL (≈ 1.04 µM), the MIC [11] was 2 µg/mL (≈ 4.15 µM) and the MIC [12] was 2 µg/mL (≈ 4.15 µM).
`CC(C)(C)OC(=O)NC(CNCc1ccc(Cl)c(Cl)c1)CNc1cc(=O)c2ccccc2[nH]1` (centres undefined) showed an IC50 [1] of 103 nM, an MIC [2] of 32 µg/mL (≈ 65.1 µM) and an MIC [3] of 32 µg/mL (≈ 65.1 µM). For the same compound, the MIC [4] was 32 µg/mL (≈ 65.1 µM), the MIC [5] was 32 µg/mL (≈ 65.1 µM) and the MIC [6] was 32 µg/mL (≈ 65.1 µM). It also gave an MIC [7] of 32 µg/mL (≈ 65.1 µM), an MIC [8] of 32 µg/mL (≈ 65.1 µM) and an MIC [9] of 32 µg/mL (≈ 65.1 µM). For the same compound, the MIC [10] was 8 µg/mL (≈ 16.3 µM), the MIC [11] was 32 µg/mL (≈ 65.1 µM) and the MIC [12] was 32 µg/mL (≈ 65.1 µM).
